Data set [1] can be described thus: Half life in dog at 0.5 mg/kg. The format is ADME, organism-based, Canis lupus familiaris. Further details: dose 0.5 mg/kg. The note with it: in vivo. In outline:
(§1)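 Compound was given intravenously to dogs. Pharmacokinetic parameters, including plasma protein binding, are means of n = 2 animals.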

Data set [2] is described as follows: Apparent permeability in human Caco-2 cell at 25 uM. The format is ADME, cell-based. The procedure, abridged: (§2)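 Human Caco-2 monolayers were used. Papp = amount transported/(time × surface area × initial concentration). Compounds were tested at 25 µM unless stated otherwise. Efflux ratio = secretory flux ÷ absorptive flux.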
The nature of data set [3]: Stability in dog liver microsome. The format is ADME, Canis lupus familiaris. The note with it: liver microsomes, read-out: Stability.
Data set [4] in a line: physchem. The note with it: octanol/water, pH 7.4.
For data set [5], the target named is T1, cGMP-specific 3',5'-cyclic phosphodiesterase (Homo sapiens, UniProt O76074).
Data set [6] can be described thus: Clearance in dog at 0.5 mg/kg. In kind it is ADME, organism-based, Canis lupus familiaris. Further details: dose 0.5 mg/kg. The note with it: in vivo. The procedure, abridged: as §1
Data set [7] in a line: Volume of distribution in dog at 0.5 mg/kg. The format is ADME, organism-based, Canis lupus familiaris. On the set-up: dose 0.5 mg/kg. The note with it: in vivo, read-out: Vdss. The procedure, abridged:
as §1

A short description of data set [8]: Plasma protein binding in dog at 0.5 mg/kg. The format is ADME, organism-based, Canis lupus familiaris. On the set-up: dose 0.5 mg/kg. The note with it: read-out: PPB (converted). In outline: as §1
Data set [9] can be described thus: Solubility at pH 7.6. In kind it is physicochemical. The conditions noted are these: buffer. The procedure, abridged: (§3)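 Solid was removed by filtration (with filter-binding check) or double centrifugation. The pH of the soluble fraction was measured, and the solution was diluted in mobile phase and quantified by HPLC or MS. Bulk form was checked by microscopy.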

Data set [10] is described as follows: Ratio of secretory flux to absorptive flux in human Caco-2 cell. The format is ADME, cell-based. In outline: as §2
Data set [11] is described as follows: Selectivity for human PDE5 over canine retinal PDE6. In outline:
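Ratio of IC50s for PDE5 from human corpus cavernosum and cone PDE6 from canine retina. PDE6 came from the 100 000g supernatant of retina homogenate, purified by anion exchange with a NaCl gradient. Activity was read by scintillation proximity assay with cGMP (3:1 unlabeled:3H) at about 1/3 Km, so IC50 = Ki. Buffer was 20 mM Tris-HCl pH 7.4, 5 mM MgCl2 and 1 mg/mL BSA. Incubation ran 30-60 min at 30 °C, keeping turnover below 30%. PDE5 curves spanned 1 nM-10 µM.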

A short description of data set [12]: Solubility at pH 7.3. In kind it is physicochemical. The conditions noted are these: buffer. In outline:
as §3

A short description of data set [13]: Tmax in dog at 0.5 mg/kg. The note with it: in vivo. On the set-up: dose 0.5 mg/kg. The format is ADME, organism-based, Canis lupus familiaris.
A short description of data set [14]: Oral bioavailability in dog at 0.5 mg/kg. The note with it: in vivo. The format is ADME, organism-based, Canis lupus familiaris.
A short description of data set [15]: Solubility at pH 7.4. The format is physicochemical. The conditions noted are these: buffer. In outline: as §3
In data set [16] the target is T1, cGMP-specific 3',5'-cyclic phosphodiesterase. The source holds these as a separate data set.
Data set [17] is described as follows: Distribution coefficient, logD of the compound. The format is physicochemical. The conditions noted are these: octanol/water.
A short description of data set [18]: Solubility at pH 6.95. In kind it is physicochemical. The conditions noted are these: buffer. In outline:
as §3

Data set [19] can be described thus: Oral bioavailability in human. The format is ADME, organism-based. The conditions noted are these: in vivo.

Values after ≈ are worked out from the molar mass of the structure shown. Bounds are passed on as bounds.

Data on 37 molecules can be found in ChEMBL document CHEMBL1148639, “A novel series of potent and selective PDE5 inhibitors with potential for high and dose-independent oral bioavailability” (J Med Chem, 2006).

With `CCCCOc1ncc(C(C)=O)cc1-c1nc2c(CC)n(C3CCN(CC)CC3)nc2c(=O)[nH]1`, the half-life in data set [1] is 402 min; in data set [3] it was > 120 min. The apparent permeability coefficient (Papp) at 25 µM in data set [2] turned out to be 53 ×10⁻⁶ cm/s. The molecule further had a pH-dependent lipophilicity (logD) in data set [4] of 1.8. The 50% inhibitory concentration (IC50) in data set [5] is 3.6 nM. The molecule further yielded a clearance in data set [6] of 38 mL/min/kg. For the same molecule, in [7], the Vd worked out at 22 L/kg. Further, the fraction unbound in data set [8] is 0.4. The same molecule came in with a solubility in data set [9] of 1100 µg/mL (≈ 2360 µM). Also, the efflux ratio in [10] came to 1.
In the case of `CCCCOc1ncc(C(C)=O)cc1-c1nc(O)c2nn(C3CCNCC3)c(CC)c2n1`, in data set [11], the Selectivity ratio turned out to be 57.
`CCCOc1ncc(C(C)=O)cc1-c1nc2c(CC)n(C3CN(C(C)C)C3)nc2c(=O)[nH]1`: the half-life in data set [1] was 432 min; in data set [3], > 120 min. In addition, the apparent permeability (Papp) at 25 µM in data set [2] is 28 ×10⁻⁶ cm/s. This molecule registered a solubility in data set [12] of 170 µg/mL (≈ 388 µM). In [13], the time of peak concentration (Tmax) is 1.9 h. Also, the logD in data set [4] came out at 2.5. This molecule had an IC50 in data set [5] of 5.2 nM. Moreover, the bioavailability in [14] was determined as 91%. The clearance in data set [6] was found to be 13 mL/min/kg. Besides, in [7], the Vd was determined as 7.8 L/kg. The fraction unbound in data set [8] is 0.34. Besides, the efflux ratio in [10] was found to be 0.5.
For `CCCc1nn(C)c2c(=O)[nH]c(-c3cc(C(C)=O)ccc3OCC)nc12`, in data set [2], the Papp at 25 µM was 43 ×10⁻⁶ cm/s. Also, the half-maximal inhibitory concentration (IC50) in data set [5] came to 17 nM. For the same molecule, the efflux ratio in [10] stood at 0.7.
As to `CCCOc1ncc(C(C)=O)cc1-c1nc(O)c2nn(C3CCN(C)CC3)c(CC)c2n1`, the Selectivity ratio in [11] is 37.
On the same count and under the same terms, as for `CCCCOc1ncc(C(C)=O)cc1-c1nc(O)c2nn(C3CN(C)C3)c(CC)c2n1`, the figure is 43.
In turn, `CCCOc1ncc(C(C)=O)cc1-c1nc2c(CC)n(C3CCN(C)CC3)nc2c(=O)[nH]1` returned an IC50 in [5] of 12 nM.
On to `CCCCOc1ncc(C(C)=O)cc1-c1nc(O)c2nn(C3CCN(CC)CC3)c(CC)c2n1`, for which the Selectivity ratio in data set [11] was 350.
`CCCCOc1ncc(C(C)=O)cc1-c1nc2c(CC)n(C3CN(CC)C3)nc2c(=O)[nH]1`: the half-life in data set [1] is 540 min; in data set [3], 95 min. Besides, in data set [2], the Papp at 25 µM amounted to 30 ×10⁻⁶ cm/s. For the same molecule, the concentration in solution in [15] (solubility) was 390 µg/mL (≈ 889 µM). Further, the Tmax in [13] came to 1.4 h. In [4], this molecule came in with a pH-dependent lipophilicity (logD) of 2.8. For the same molecule, the IC50 in data set [5] and in data set [16] was 5.5 nM in each case. In addition, in data set [14], the bioavailability is 76%. In data set [6], this molecule showed a clearance of 17.5 mL/min/kg. Moreover, the Vd in [7] was 13.4 L/kg. Besides, the fraction unbound in data set [8] was 0.38. The efflux ratio in data set [10] was found to be 0.9.
As for `CCCOc1ncc(C(C)=O)cc1-c1nc(O)c2nn(C3CCNCC3)c(CC)c2n1`, the Selectivity ratio in data set [11] stood at 53.
With `CCCCOc1ncc(C(C)=O)cc1-c1nc(O)c2nn(C3CNC3)c(CC)c2n1`, the Selectivity ratio in data set [11] was 29.
Molecule `CCc1c2nc(-c3cc(C(C)=O)cnc3OCC(C)C)[nH]c(=O)c2nn1C1CN(C)C1` gave an IC50 in [5] of 8.2 nM.
`CCCOc1ncc(C(C)=O)cc1-c1nc2c(CC)n(C3CCNCC3)nc2c(=O)[nH]1`: the IC50 in data set [5] was 7 nM.
With `CCCOc1ncc(C(C)=O)cc1-c1nc2c(CC)n(C3CN(CC)C3)nc2c(=O)[nH]1`, in data set [5], the half-inhibitory concentration (IC50) turned out to be 7.1 nM.
Consider `CCCOc1ncc(C(C)=O)cc1-c1nc(O)c2nn(C3CN(C)C3)c(CC)c2n1`, for which the Selectivity ratio in data set [11] came out at 69.
In data set [5], `CCc1c2nc(-c3cc(C(C)=O)cnc3OCCOC)nc(O)c2nn1CCN1CCOCC1` showed a half-maximal inhibitory concentration (IC50) of 53 nM. Besides, the Selectivity ratio in data set [11] was found to be 58.
`CCCOc1ncc(C(C)=O)cc1-c1nc(O)c2nn(C3CN(CC)C3)c(CC)c2n1`: the Selectivity ratio in data set [11] turned out to be 61.
The molecule `CCCOc1ncc(C(C)=O)cc1-c1nc2c(CC)n(C3CNC3)nc2c(=O)[nH]1` displayed a logD in data set [17] of 0.3. In data set [5], this molecule returned an IC50 of 34 nM.
On to `CCCCOc1ncc(C(C)=O)cc1-c1nc(O)c2nn(C3CN(CC)C3)c(CC)c2n1`, for which, in data set [11], the Selectivity ratio amounted to 153.
On to `CCCOc1ncc(C(C)=O)cc1-c1nc(O)c2nn(C3CN(C)C3)c(CCC)c2n1`, for which the logD in [17] was 1.5. Also, the IC50 in data set [5] stood at 14.7 nM. In data set [11], the Selectivity ratio amounted to 30.
In the case of `CCc1c2nc(-c3cc(C(C)=O)cnc3OCC(C)C)nc(O)c2nn1C1CN(C)C1`, in data set [11], the Selectivity ratio was determined as 84.
With `CCCCOc1ncc(C(C)=O)cc1-c1nc(O)c2nn(Cc3nccn3C)c(CC)c2n1`, the Papp at 25 µM in [2] was 5 ×10⁻⁶ cm/s. In addition, the half-life in data set [3] is > 120 min. The pH-dependent lipophilicity (logD) in data set [4] was determined as 2.6. For the same molecule, it took 0.9 nM to reach half-maximal inhibition in data set [5] (IC50). For the same molecule, the Selectivity ratio in data set [11] stood at 142. In addition, in data set [10], the efflux ratio turned out to be 1.6. This molecule returned a solubility in data set [18] of 6 µg/mL (≈ 13.3 µM).
With `CCCOc1ncc(C(C)=O)cc1-c1nc(O)c2nn(C3CCN(CC)CC3)c(CC)c2n1`, the Selectivity ratio in data set [11] stood at 18.
Molecule `CCCOc1ncc(C(C)=O)cc1-c1nc(O)c2nn(Cc3nccn3C)c(CC)c2n1` registered a half-inhibitory concentration (IC50) in data set [5] of 2.7 nM. In data set [11], the Selectivity ratio was determined as 58.
For the molecule `CCCCOc1ncc(C(C)=O)cc1-c1nc(O)c2nn(C3CCN(C)CC3)c(CC)c2n1`, the Selectivity ratio in [11] stood at 77.
As to `CCCCOc1ncc(C(C)=O)cc1-c1nc2c(CC)n(C3CCN(C)CC3)nc2c(=O)[nH]1`, the IC50 in data set [5] came to 9.1 nM.
Regarding `CCCCOc1ncc(C(C)=O)cc1-c1nc2c(CC)n(C3CNC3)nc2c(=O)[nH]1`, the IC50 in data set [5] turned out to be 21 nM.
The same measure, in the same setting: as for `CCCCOc1ncc(C(C)=O)cc1-c1nc2c(CC)n(C3CN(C)C3)nc2c(=O)[nH]1`, the figure is 6.4 nM.
In the case of `CCCCOc1ncc(C(C)=O)cc1-c1nc2c(CC)n(CCN3CCOCC3)nc2c(=O)[nH]1`, the Papp at 25 µM in data set [2] was 37 ×10⁻⁶ cm/s. The half-life in data set [3] was > 120 min. Also, the solubility in data set [12] was < 10 µg/mL. The 50% inhibitory concentration (IC50) in [5] turned out to be 2.6 nM.
For the molecule `CCCc1nn(C)c2c(=O)[nH]c(-c3cc(C(=O)CN4CCOCC4)ccc3OCC)nc12`, in data set [2], the apparent permeability (Papp) at 25 µM amounted to 33 ×10⁻⁶ cm/s. Moreover, the IC50 in data set [5] came out at 1.7 nM. The efflux ratio in [10] was 0.8.
The molecule `CCCOc1ncc(C(C)=O)cc1-c1nc2c(CC)n(C3CN(C)C3)nc2c(=O)[nH]1` showed a logD in data set [17] of 1.2. This molecule gave an IC50 in [5] of 9.5 nM.
With `CCCOc1ncc(C(C)=O)cc1-c1nc(=O)c2nn(C3CNC3)c(CCC)c2[nH]1`, the logD in [17] was found to be 0.6. Moreover, half-maximal inhibition in [5] (IC50) required 18.2 nM. Further, the Selectivity ratio in data set [11] is 26.
Consider `CCCOc1ncc(C(C)=O)cc1-c1nc(O)c2nn(C3CN(C(C)C)C3)c(CC)c2n1`, for which, in data set [11], the Selectivity ratio was 60.
In the case of `CCCCOc1ncc(C(C)=O)cc1-c1nc2c(CC)n(C3CCNCC3)nc2c(=O)[nH]1`, the midpoint of inhibition in data set [5], the IC50, lay at 18 nM.
`CCCOc1ncc(C(C)=O)cc1-c1nc2c(CC)n(C3CCN(CC)CC3)nc2c(=O)[nH]1` displayed a concentration for half-maximal inhibition (IC50) in [5] of 13 nM.
Consider `CCc1c2nc(-c3cc(S(=O)(=O)N4CCN(CC)CC4)cnc3OCCOC)[nH]c(=O)c2nn1Cc1ccccn1`, for which, in [19], the bioavailability is 45%. Also, half-maximal inhibition in data set [5] (IC50) was put at 1.3 nM.
Turning to `CCCOc1ncc(C(C)=O)cc1-c1nc(=O)c2nn(C3CNC3)c(CC)c2[nH]1`, the Selectivity ratio in data set [11] is 55.
